Compounds with a hit are over-represented: about 2.6% of the library has one in this group of screens.
rCAG binder – binders of r(CAG) RNA repeats, primary screen, biochemical, fluorescence. r(CAG) RNA repeat, TO-PRO-1 dye displacement fluorescence. inhibition, % at 3 µM. 1.3% of 370,000 active;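 active = inhibition above the plate cutoff, the mean of all test compounds on that plate plus 3 SD, cut at about 35% in these data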;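 also: 0% = DMSO alone and 100% = 100 µM mitoxantrone as full dye displacement; higher means more dye released from RNA so lower well fluorescence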
NadD block – inhibitors of S. aureus NadD, primary screen, biochemical, colorimetric, uHTS; Nicotinate-nucleotide adenylyltransferase NadD (Staphylococcus aureus N315); purified NadD enzyme, colorimetric absorbance read-out; inhibition, % at 20 µM; 0.78% of 360,000 active; AID 602399, 2012; in the data active = inhibition above about 26%
HCV core dimer – inhibitors of HCV core protein dimerization, primary screen, biochemical, TR-FRET, high-throughput | TR-FRET GST/Flag-core106 dimerization, 1536-well | inhibition, % at 5 µM | 0.33% of 300,000 active;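 active = inhibition above the mean of all tested compounds plus 3 SD, set per screening campaign, cut at about 45% in these data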
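Assay system: GST-tagged and Flag-tagged HCV core protein residues 1-106 / Times: compound-protein-antibody incubation 4 h at 22.5 °C / Signal: time-resolved FRET, ex 340 nm, em 617 and 671 nm / Evaluation: % inhibition based on acceptor/donor emission ratio / Benchmarks: wells lacking GST-core106 and wells with excess unlabelled core106 / Repeats: singlicate, one well per compound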
ABHD5 PLIN5 PPI – ABHD5-PLIN5 interaction inhibitors, primary screen, cell lysate, split luciferase complementation, luminescence; Perilipin-5 (Homo sapiens) + 1-acylglycerol-3-phosphate O-acyltransferase ABHD5 (Homo …; Split G. princeps luciferase complementation, 4 h; inhibition, % at 4 µM; 0.78% of 360,000 active; AID 602281, 2012;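 active = inhibition above the mean inhibition across every tested compound plus 3 SD, cut at about 22% in these data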;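 also: 0% = DMSO only wells and the 100% control is not disclosed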
Target sequence (Q00G26 whole entry, looked up): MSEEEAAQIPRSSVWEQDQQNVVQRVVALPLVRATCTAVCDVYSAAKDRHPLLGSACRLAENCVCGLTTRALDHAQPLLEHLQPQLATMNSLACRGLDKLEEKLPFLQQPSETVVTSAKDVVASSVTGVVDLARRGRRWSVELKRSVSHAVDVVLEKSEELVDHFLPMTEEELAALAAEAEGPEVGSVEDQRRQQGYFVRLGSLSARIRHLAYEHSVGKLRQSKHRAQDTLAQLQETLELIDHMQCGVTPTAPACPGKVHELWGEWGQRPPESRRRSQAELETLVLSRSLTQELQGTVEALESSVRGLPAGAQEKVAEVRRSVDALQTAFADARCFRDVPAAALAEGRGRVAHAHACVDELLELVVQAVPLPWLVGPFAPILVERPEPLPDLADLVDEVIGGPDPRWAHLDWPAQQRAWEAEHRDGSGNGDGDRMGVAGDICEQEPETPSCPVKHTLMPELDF
Target sequence (Q8WTS1 whole entry, looked up): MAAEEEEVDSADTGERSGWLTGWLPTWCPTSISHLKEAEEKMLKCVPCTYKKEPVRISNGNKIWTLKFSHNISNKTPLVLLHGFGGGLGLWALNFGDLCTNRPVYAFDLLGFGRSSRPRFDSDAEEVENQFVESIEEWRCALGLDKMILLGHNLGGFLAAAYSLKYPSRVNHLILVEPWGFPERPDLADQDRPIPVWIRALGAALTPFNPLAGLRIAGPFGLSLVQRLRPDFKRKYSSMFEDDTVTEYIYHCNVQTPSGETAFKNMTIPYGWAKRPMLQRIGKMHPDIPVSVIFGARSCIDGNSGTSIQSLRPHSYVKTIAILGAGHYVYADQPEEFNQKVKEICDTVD
rCAG bind conf – small molecules binding CAG repeat RNA – biochemical, fluorescence, confirmation | shares compounds with rCAG binder | r(CAG) RNA repeat, TO-PRO-1 dye displacement fluorescence | inhibition, % at 3 µM | 70% of 4,300 active;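 active = inhibition above a per-plate cutoff, the mean inhibition of sample wells plus 3 SD, cut at about 35% in these data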;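 also: loss of TO-PRO-1 fluorescence as compound displaces dye from 1x1 AA loop RNA; 0% = DMSO only wells and 100% = 100 µM mitoxantrone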
dCAG dye counter – displacement of TO-PRO-1 from CAG DNA duplex, counter-screen for rCAG RNA repeat binder project, biochemical, fluorescence, TO-PRO-1 dye, d(CAG) DNA oligo; shares compounds with rCAG binder; d(CAG) DNA oligo TO-PRO-1 dye displacement; inhibition, % at 3 µM; 94% of 4,300 active; AID 652068, 2013;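 active = inhibition above its plate's cutoff, the mean test-well inhibition plus 3 SD, cut at about 4.8% in these data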;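 also: 0% = DNA dye mix with DMSO and 100% = 100 µM mitoxantrone; hits displace the dye from DNA and so lower well fluorescence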
DNA CAG DR – inhibitors of DNA CAG/GTC TO-PRO-1 complex, dose response, counter-screen for rCAG RNA repeat binder project, biochemical, fluorescence, TO-PRO-1 dye. shares compounds with rCAG binder. DNA CAG/GTC duplex TO-PRO-1 dye displacement fluorescence. IC50, µM. 20% of 250 active. AID 686960, 2013; in the data active = IC50 below about 10 µM
Numbers without * were called inactive; i = inactive; / = not tested or not shown.

SMILES	rCAG binder	NadD block	HCV core dimer	ABHD5 PLIN5 PPI	rCAG bind conf	dCAG dye counter	others
COc1ccccc1/C=C/C1=NC(=C\C=C/c2ccccc2)/C(=O)O1	46*	19	35	2	33	14*
Cc1ccccc1Nc1nc(N2CCOCC2)nc(N2CCOCC2)n1	-7	1	-2	-6	/	/
Cc1ccc(-c2cnc3c(Nc4cccc(OC(F)(F)C(F)F)c4)nccn23)cc1	3	5	/	-2	/	/
Cc1ccc(/C=C/C(=O)NC(=S)Nc2ccc(S(=O)(=O)Nc3cc(C)on3)cc2)cc1	80*	7	24	-12	77*	46*
O=C(O)CCSc1nnc(COc2cccc3ccccc23)n1-c1cccc(Cl)c1	44*	7	13	10	45*	12*
O=C(CCC1CCCCC1)Nc1ccc(S(=O)(=O)Nc2nccs2)cc1	53*	7	4	-17	43*	14*
CC(C)NC(=O)c1onc(CSc2cccc3ccccc23)c1C(=O)O	36*	-1	-4	7	30	7.2*
COCCN1C(=O)[C@H]2C[C@@]13O[C@H](C1CCCCC1)N=C3CC1c3ccccc3C[C@@]12C (some centres not stated)	-2	/	/	/	/	/
COc1ccc(C2=NN(c3ccccc3)C(c3cn(CCC(=O)O)nc3-c3ccccc3)C2)cc1 (configuration not stated)	39*	14	19	2	46*	12*
Oc1c(Br)cc(Br)cc1/C=N/NC(=S)N[C@H]1CC2C=CC1C2 (some centres not stated)	74*	30	1	-4	66*	29*	DNA CAG DR=i
Cc1nc2c(OCc3ccc(Cl)cc3)cccn2c1N(C)C(=O)CCC1CCCC1	1	4	/	0	/	/
O=C(N/C(=C/c1cccc(Br)c1)c1nc(=S)[nH][nH]1)c1ccccc1	30	5	-5	-3	/	/
Cc1c(Cc2ccccc2)c(=O)oc2cc(OCc3nn[nH]n3)ccc12	38*	12	33	8	36*	9.1*
C=CCN=C1NC(c2ccc(C(F)(F)F)cc2)C(C(=O)OC)=C(C)N1Cc1ccccc1C(F)(F)F (configuration not stated)	0	/	/	/	/	/
CCc1nnc(NS(=O)(=O)c2ccc(NC(=S)NC(=O)c3ccncc3)cc2)s1	19	0	-4	-1	/	/
COc1ccc(Sc2ccc(/C=C3\C(=O)NN(c4ccccc4)C3=O)o2)cc1	26	7	24	-6	/	/
COc1cc(C(=O)NC2CCCCN(Cc3cccc(Cl)c3)C2=O)cc(OC)c1OC (configuration not stated)	-4	/	/	/	/	/
Cc1cc(Br)cn2c(Cc3ccccc3C(F)(F)F)c(-c3cccc(Br)c3)nc12	47*	20	/	5	7	3
O=C(Nc1ccccc1C(=O)O)c1cccc(S(=O)(=O)Nc2ccc(Br)cc2)c1	80*	1	-3	-1	58*	21*
O=C(CCN1C(=O)S/C(=C\c2ccc(F)cc2)C1=O)Nc1ccc(C(=O)O)c(O)c1	68*	-6	10	18	43*	11*

Source: PubChem
